# Published values of several laboratories.
# Target: Tyrosine-protein kinase JAK2 (JAK2, Homo sapiens, UniProt O60674)
# Observed: enzyme activity
# Action: inhibitor
SMILES,method,concentration,remaining activity [%]
COc1cc(Nc2cnc(C#N)c(O[C@H](C)CN(C)C)n2)ncc1-c1cnn(C)c1,radiometric,10 µM,41
CN1CCc2cc(Nc3ncc(C4CC4)c(NCCCNC(=O)C4CCC4)n3)ccc2C1,radiometric,1 µM,44
O=C(Nc1cnn(-c2csc(C(=O)NC3COC3)c2)c1)Nc1ccccc1Cl,,5 µM,98.2
O=C(Nc1cccc(Nc2ncc(Br)c(NCCc3cnc[nH]3)n2)c1)N1CCCC1,radiometric,1 µM,24
CC(C)(O)[C@H]1CC[C@H](Nc2ccc3ncc(-c4cccc(C(F)(F)F)c4)n3n2)CC1,,1 µM,24.8
Cc1cnc(NC2CCOCC2)nc1-n1cnc(C(=O)NC(CN)c2cc(F)cc(Cl)c2)c1 (stereo not shown),radiometric,1 µM,104
O=C(NCCCNc1nc(Nc2cccc(CN3CCOCC3)c2)ncc1C1CC1)C1CCC1,radiometric,1 µM,46
CC(C)(C)c1nc2c(s1)c1nc(N)ncc1c1ccc(NS(=O)(=O)c3c(F)cccc3F)c(F)c12,radiometric,1 µM,85
O=C(Nc1cnn(-c2csc(C(=O)NC3COC3)c2)c1)Nc1c(F)cccc1Cl,,5 µM,96.5
Brc1cnc(Nc2cccc(CN3CCOCC3)c2)nc1NCCc1c[nH]cn1,radiometric,1 µM,6
CC(C)(C)c1nc(-c2cccc(NS(=O)(=O)c3c(F)cccc3F)c2F)c(-c2ccnc(N)n2)s1,radiometric,1 µM,90
Cc1nn(CC(F)(F)F)cc1Nc1ncc(Br)c(NCc2ccc(S(N)(=O)=O)cc2)n1,radiometric,1 µM,70
Cn1c(=O)n(-c2ccc(C(C)(C)C#N)cc2)c2c3cc(-c4cnc5ccccc5c4)ccc3ncc21,,10 µM,24
COc1cc(Cl)c(C(=O)N[C@@H](CN[C@H]2CC[C@@H](N)CC2)Cc2ccc(C#N)cc2)cc1-c1ccc(CN[C@H](C)c2ccc(C)cc2)o1,,1 µM,104
Oc1cccc(-c2nc(N3CCOCC3)c3oc4ncccc4c3n2)c1,,10 µM,93
Cc1ccc(C(=O)Nc2ccc(CN3CCN(C)CC3)c(C(F)(F)F)c2)cc1C#Cc1cnc2cccnn12,,23.5 nM,58
